The test system of one test is MCF7. The test can be described thus: Antiproliferative activity against human MCF7 cells assessed as growth inhibition after 72 hrs by MTT assay. To be noted: MCF7, 72 h. On the technique in general: Tetrazolium dyes change colour on reduction, which living cells bring about.
Test [1] relates to HeLa. The test can be described thus: Antiproliferative activity against human HeLa cells assessed as growth inhibition after 72 hrs by MTT assay.
Test [2] deals with Serine/threonine-protein kinase PLK2 (Homo sapiens, UniProt Q9NYY3). The experiment in a line: Inhibition of recombinant Plk2 (unknown origin).
Serine/threonine-protein kinase PLK2, sequence (Q9NYY3 whole entry): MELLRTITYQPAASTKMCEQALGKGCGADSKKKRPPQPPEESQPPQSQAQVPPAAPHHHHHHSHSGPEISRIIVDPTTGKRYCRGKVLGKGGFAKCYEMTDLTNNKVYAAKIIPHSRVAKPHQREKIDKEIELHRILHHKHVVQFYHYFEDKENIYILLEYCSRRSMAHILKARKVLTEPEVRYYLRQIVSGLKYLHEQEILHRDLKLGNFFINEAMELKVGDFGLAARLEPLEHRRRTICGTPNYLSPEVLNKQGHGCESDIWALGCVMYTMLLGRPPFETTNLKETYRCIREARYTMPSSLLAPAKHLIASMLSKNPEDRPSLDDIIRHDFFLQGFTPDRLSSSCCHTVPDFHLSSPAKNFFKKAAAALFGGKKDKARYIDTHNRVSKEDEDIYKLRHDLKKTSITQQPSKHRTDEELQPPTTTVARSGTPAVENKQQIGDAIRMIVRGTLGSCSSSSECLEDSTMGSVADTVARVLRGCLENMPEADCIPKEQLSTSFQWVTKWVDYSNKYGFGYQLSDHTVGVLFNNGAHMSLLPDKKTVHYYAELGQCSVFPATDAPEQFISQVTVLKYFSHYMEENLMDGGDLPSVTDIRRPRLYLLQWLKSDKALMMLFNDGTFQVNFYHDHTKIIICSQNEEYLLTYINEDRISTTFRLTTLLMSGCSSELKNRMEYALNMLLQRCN
Test [3] deals with HeLa. The test can be described thus: Induction of apoptosis in human HeLa cells assessed as PARP cleavage at 1 uM after 24 to 48 hrs by Western blot analysis. Format: functional, cell-based. A digest of the protocol: (§1)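 HeLa cells exposed to 1 µM for 24 h, with treatment continued to 48 h. Cell proteins analysed by western blot for PARP, total Caspase-3 and its cleaved active form.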

Test [4] deals with HeLa. The experiment in a line: Induction of apoptosis in human HeLa cells assessed as increase in cleaved caspase-3 level at 1 uM after 24 to 48 hrs by Western blot analysis. Format: functional, cell-based. A digest of the protocol: as §1
On the technique in general: A western blot detects proteins with antibodies after separation by electrophoresis.

Test [5] deals with HeLa. The test can be described thus: Induction of apoptosis in human HeLa cells assessed as apoptotic cells at 1 uM after 24 hrs using annexin V/propidium iodide double staining by flow cytometry (reference value: 4.4 %). Format: functional. (In general: A flow cytometer gives signals particle by particle.)
The target in test [6] is Serine/threonine-protein kinase PLK3 (Homo sapiens, UniProt Q9H4B4). The experiment in a line: Inhibition of recombinant Plk3 (unknown origin).
Serine/threonine-protein kinase PLK3, sequence (Q9H4B4 whole entry): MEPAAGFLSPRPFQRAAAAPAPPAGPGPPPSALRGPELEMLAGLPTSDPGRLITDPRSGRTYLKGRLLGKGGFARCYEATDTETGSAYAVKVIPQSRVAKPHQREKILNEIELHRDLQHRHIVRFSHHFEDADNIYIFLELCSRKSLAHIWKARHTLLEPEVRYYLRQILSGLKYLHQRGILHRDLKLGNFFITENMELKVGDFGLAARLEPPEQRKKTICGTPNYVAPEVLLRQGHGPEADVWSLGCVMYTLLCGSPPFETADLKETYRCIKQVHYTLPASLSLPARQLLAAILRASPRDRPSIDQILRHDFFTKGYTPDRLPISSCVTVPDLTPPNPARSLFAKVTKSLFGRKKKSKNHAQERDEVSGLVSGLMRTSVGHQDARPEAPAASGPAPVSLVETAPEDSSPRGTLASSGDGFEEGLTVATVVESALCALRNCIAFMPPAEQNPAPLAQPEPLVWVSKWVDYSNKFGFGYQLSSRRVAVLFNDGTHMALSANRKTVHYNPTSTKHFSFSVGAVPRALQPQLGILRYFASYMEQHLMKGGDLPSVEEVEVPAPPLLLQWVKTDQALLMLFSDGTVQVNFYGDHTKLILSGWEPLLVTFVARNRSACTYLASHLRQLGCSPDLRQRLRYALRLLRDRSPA

Each structure is given as a SMILES string. pIC50: −log10 of the molar value. Activity calls are given as the source filed them. The calls are words filed in the database; no cut-off is given here. Bounds are passed on as bounds.

This passage reports IC50 and Activity results from ChEMBL document CHEMBL3392993, “Identification of indole-3-carboxylic acids as non-ATP-competitive Polo-like kinase 1 (Plk1) inhibitors” (Bioorg Med Chem Lett, 2015).

Take `CCN(CC)CC(O)Cn1cc(C(=O)O)c2ccccc21` (racemic): the values for the pIC50 with MCF7 and with HeLa [1] were 5.36 and 5.17, respectively.
For the compound `O=C(O)c1cn(CC(O)CN2CCCCC2)c2ccccc12` (racemic), the pIC50 with MCF7 was 5.27; with HeLa [1], 5.31.
In the case of `O=C(O)c1cn(CC(O)CN2CCCC2)c2ccccc12` (racemic), the negative logarithm of the IC50 (pIC50) with MCF7 was below 5.00; in the test on HeLa [1] it was 5.13.
`CN1CCN(CC(O)Cn2cc(C(=O)O)c3ccccc32)CC1` (racemic): the pIC50 in the test with MCF7 and with HeLa [1] was below 5.00 throughout.
For the compound `CCN(CC)CC(O)Cn1cc(CC(=O)O)c2ccccc21` (racemic), the pIC50 in the test with MCF7 is 5.50; in the test with HeLa [1], 5.18.
For `O=C(O)Cc1cn(CC(O)CN2CCCCC2)c2ccccc12` (racemic) the same measures were 5.72 and 6.01.
On to `O=C(O)Cc1cn(CC(O)CN2CCCC2)c2ccccc12` (racemic), for which the negative logarithm of the IC50 (pIC50) was below 4.30 in test [2], 5.94 in the test on MCF7, 6.14 in the test on HeLa [1] and below 4.30 in test [6]. In addition, the outcome with HeLa [3] and in the test on HeLa [4] was Active. Moreover, the Activity with HeLa [5] is 12.7%.
For `CN1CCN(CC(O)Cn2cc(CC(=O)O)c3ccccc32)CC1` (racemic), the pIC50 in the test on MCF7 was 5.61; in the test with HeLa [1], 5.40.
For the compound `O=C(O)Cc1cn(CC(O)CN2CCOCC2)c2ccccc12` (racemic), the pIC50 is below 5.00 in the test on MCF7 and 5.67 in the test on HeLa [1].
On to `O=C(O)CCc1cn(CC(O)CN2CCCCC2)c2ccccc12` (racemic), for which the pIC50 with MCF7 is 5.06; with HeLa [1] it was below 5.00.
Take `O=C(O)CCc1cn(CC(O)CN2CCCC2)c2ccccc12` (racemic): the pIC50 in the test with MCF7 was below 5.00; with HeLa [1], 5.31.
Turning to `CC1=CC(=O)C(C(C)C)=CC1=O` [THYMOQUINONE], the pIC50 was 4.83 in test [2], 5.21 in the test on MCF7, 5.69 in the test with HeLa [1] and below 4.30 in test [6].

As a reminder, the pIC50 is the IC50 on a negative log10 scale, so that one unit is a factor of ten.
